Common to all, as to format: functional
For one experiment, the system named is KB. The experiment can be described thus: Cytotoxicity against human KB cells assessed as growth inhibition. To be noted: for EC50: Homo sapiens, KB, read-out: ED50 (the source's name). Put shortly:
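KB cell culture run under standard National Cancer Institute Division of Cancer Treatment protocols. Compounds were dissolved in water or propylene glycol as vehicle, depending on the compound. ED50 is the dose that inhibits growth to 50% of control growth, in μg/ml.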

Experiment [1] concerns P388. The experiment can be described thus: Antitumor activity against mouse P388 cells allografted in mouse assessed as increase in life span at 400 mg/kg, ip qd administered on day 1 to day 9 relative to control. As to conditions: route intraperitoneal. Put shortly:
(§1)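 NCI Division of Cancer Treatment standard P-388 lymphocytic leukaemia protocol in mice. Drug given intraperitoneally once daily on days 1–9, with dose in mg/kg. The vehicle was water, saline or propylene glycol depending on the compound. T/C = (mean or median survival of treated ÷ control survival) × 100.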

Experiment [2] relates to P388. The experiment can be described thus: Antitumor activity against mouse P388 cells allografted in mouse assessed as increase in life span at 0.3 mg/kg, ip qd administered on day 1 to day 9 relative to control. To be noted: route intraperitoneal. In short, it runs like this: as §1
Experiment [3] relates to P388. The experiment can be described thus: Antitumor activity against mouse P388 cells allografted in mouse assessed as increase in life span at 6.25 mg/kg, ip qd administered on day 1 to day 9 relative to control. To be noted: route intraperitoneal. Put shortly:
as §1

The subject of experiment [4] is P388. The experiment can be described thus: Antitumor activity against mouse P388 cells allografted in mouse assessed as increase in life span at 38.4 mg/kg, ip qd administered on day 1 to day 9 relative to control. To be noted: route intraperitoneal. Put shortly: as §1
Experiment [5] relates to P388. Kind of experiment: Antitumor activity against mouse P388 cells allografted in mouse assessed as increase in life span at 5 mg/kg, ip qd administered on day 1 to day 9 relative to control. As to conditions: route intraperitoneal. In short, it runs like this:
as §1

Experiment [6] has as its system P388. Kind of experiment: Antitumor activity against mouse P388 cells allografted in mouse assessed as increase in life span at 100 mg/kg, ip qd administered on day 1 to day 9 relative to control. As to conditions: route intraperitoneal. Put shortly:
as §1

Experiment [7] deals with P388. The experiment can be described thus: Antitumor activity against mouse P388 cells allografted in mouse assessed as increase in life span at 256 mg/kg, ip qd administered on day 1 to day 9 relative to control. To be noted: route intraperitoneal. Put shortly:
as §1

Experiment [8] relates to P388. Kind of experiment: Antitumor activity against mouse P388 cells allografted in mouse assessed as increase in life span at 40 mg/kg, ip qd administered on day 1 to day 9 relative to control. To be noted: route intraperitoneal. In short, it runs like this:
as §1

Values after ≈ are worked out from the molar mass of the structure shown. Active and inactive are the calls of the source. The rule behind the calls is not given here.

As a reminder, the T/C is the result in the treated group divided by that in the control group, in per cent.

As for `Cc1[nH]c(=O)[nH]c(=O)c1/C=C/C(=O)NC(CO)CSC(C)C` (stereo not given), the EC50 in the experiment with KB is more than 100 µg/mL. Moreover, in the experiment on P388 [1], the T/C amounted to 89%. As for `CSC[S+]([O-])C[C@H](CO)NC(=O)/C=C/c1c(C)[nH]c(=O)[nH]c1=O` (stereo not given in full), the T/C in the experiment on P388 [2] is on record as 156%. Besides, the EC50 in the experiment with KB came to 0.08 µg/mL (≈ 0.221 µM). Turning to `CCCCCCCCCC[S+]([O-])CC(CO)NC(=O)/C=C/c1c(C)nc(O)nc1O` (racemic), the T/C with P388 [3] was 153%.

`CSCSCC(CO)NC(=O)/C=C/c1c(C)nc(O)nc1O` (racemic) [listing 1 of 2 here]: the T/C with P388 [4] was determined as 92%. As for `CCCC[S+]([O-])CC(CO)NC(=O)/C=C/c1c(C)[nH]c(=O)[nH]c1=O` (racemic), the T/C with P388 [5] stood at 161%. In the experiment with KB, the EC50 is 1.2 µg/mL (≈ 3.36 µM).

With `CCCCCCCCCCSCC(CO)NC(=O)/C=C/c1c(C)[nH]c(=O)[nH]c1=O` (racemic), the T/C in the experiment with P388 [6] is 155%. Consider `CSCC(CO)NC(=O)/C=C/c1c(C)[nH]c(=O)[nH]c1=O` (racemic), for which, in the experiment on P388 [1] (400 mg/kg), the T/C was 88%. Regarding `Cc1[nH]c(=O)[nH]c(=O)c1/C=C/C(=O)NC(CO)C[S+](C)[O-].O` (racemic), in the experiment with P388 [7], the T/C was determined as 137%. For the same compound, the ED50 in the experiment with KB was determined as 1.5 µg/mL. `Cc1[nH]c(=O)[nH]c(=O)c1/C=C/C(=O)NC(CO)C[S+]([O-])C[S+](C)[O-].O` (racemic): the T/C in the experiment with P388 [5] is listed as 137%. Further, the EC50 in the experiment on KB is 2.4 µg/mL. `CSCSCC(CO)NC(=O)/C=C/c1c(C)nc(O)nc1O` (racemic) [listing 2 of 2 here]: the ED50 entry with KB was “inactive”. Consider `CSCSCC(CO)NC(=O)/C=C/c1c(C)nc(O)nc1O` (single isomer, unassigned; (+)), for which the ED50 in the experiment with KB was 13 µg/mL (≈ 37.6 µM). In addition, the T/C in the experiment on P388 [1] (400 mg/kg) was 14%. The corresponding values for `CSCSCC(CO)NC(=O)/C=C/c1c(C)nc(O)nc1O` (single isomer, unassigned; (-)) are more than 100 µg/mL and 86%.

`CSCC(CO)NC(=O)/C=C/c1c(C)[nH]c(=O)[nH]c1=O` (single isomer, unassigned; (-)): the EC50 with KB is more than 100 µg/mL. In the experiment with P388 [1] (400 mg/kg), the T/C came to 69%.

As for `Cc1[nH]c(=O)[nH]c(=O)c1/C=C/C(=O)NC(CO)CSCc1ccccc1` (single isomer, unassigned; (-)), the EC50 with KB is more than 100 µg/mL. The T/C in the experiment with P388 [1] came to 95%. For `CCCCSCC(CO)NC(=O)/C=C/c1c(C)[nH]c(=O)[nH]c1=O` (single isomer, unassigned; (-)), in the experiment with KB, the EC50 was determined as 27 µg/mL (≈ 79.1 µM). As to `Cc1[nH]c(=O)[nH]c(=O)c1/C=C/C(=O)NC(CO)C[S+]([O-])Cc1ccccc1.O` (single isomer, unassigned; (-)), the EC50 in the experiment with KB was determined as 88 µg/mL. Moreover, in the experiment with P388 [1], the T/C turned out to be 93%. In the case of `Cc1[nH]c(=O)[nH]c(=O)c1/C=C/C(=O)NC(CO)C[S+]([O-])C(C)C.O` (single isomer, unassigned; (-)), in the experiment on KB, the EC50 is more than 100 µg/mL. Moreover, the T/C with P388 [1] turned out to be 113%. With `Cc1[nH]c(=O)[nH]c(=O)c1/C=C/C(=O)NC(CO)C[S+](C)[O-].O` (stereo in doubt; 10c), the ED50 in the experiment on KB is more than 100 µg/mL. Further, the T/C in the experiment with P388 [8] is recorded as 100%.
